# From ChEMBL document CHEMBL1828506, “New fluorine-containing hydrazones active against MDR-tuberculosis” (Eur J Med Chem, 2011)
# pIC50: −log10 of the molar value.
# Tests used:
# [1] = system: Mycobacterium kansasii; experiment: Antimycobacterial activity against Mycobacterium kansasii CNTC 6509/96 after 14 days; assay type: functional; settings: CNTC 6509/96, 336 h
# [2] = system: Mycobacterium kansasii; experiment: Antimycobacterial activity against Mycobacterium kansasii CNTC My 235/80 after 14 days; assay type: functional; settings: CNTC My 235/80, 336 h
# [3] = system: Mycobacterium avium; experiment: Antimycobacterial activity against Mycobacterium avium CNTC 330/88 after 14 days; assay type: functional; settings: CNTC 330/88, 336 h
# [4] = system: Mycobacterium kansasii; experiment: Antimycobacterial activity against Mycobacterium kansasii CNTC 6509/96 after 21 days; assay type: functional; settings: CNTC 6509/96, 504 h
# [5] = system: Mycobacterium kansasii; experiment: Antimycobacterial activity against Mycobacterium kansasii CNTC My 235/80 after 21 days; assay type: functional; settings: CNTC My 235/80, 504 h
# [6] = system: Mycobacterium kansasii; experiment: Antimycobacterial activity against Mycobacterium kansasii CNTC 6509/96 after 7 days; assay type: functional; settings: CNTC 6509/96, 168 h
# [7] = system: Mycobacterium tuberculosis; experiment: Antimycobacterial activity against Mycobacterium tuberculosis H37Rv ATCC 27294 after 28 days by colony forming unit determination; assay type: functional; settings: H37Rv ATCC 27294, 672 h
# Procedure, shortened: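 Compounds added to Sula liquid medium as DMSO solutions (DMSO at most 2%), incubated at 37 °C for 28 days. MIC is the lowest concentration giving visible growth inhibition. Activity was confirmed by CFU counts after subculture onto drug-free Löwenstein-Jensen solid medium.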
# [8] = system: Mycobacterium kansasii; experiment: Antimycobacterial activity against Mycobacterium kansasii CNTC My 235/80 after 7 days; assay type: functional; settings: CNTC My 235/80, 168 h
# [9] = system: Mycobacterium avium; experiment: Antimycobacterial activity against Mycobacterium avium CNTC 330/88 after 21 days; assay type: functional; settings: CNTC 330/88, 504 h
# [10] = system: HepG2; experiment: Cytotoxicity against human HepG2 cells measured after overnight incubation by MTT assay; assay type: cell-based
# Procedure, shortened: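 HepG2 cells in phenol-red-free RPMI-1640 with 10% FCS, 2 mM L-glutamine and gentamycin, seeded at 5 × 10³ per well. After 24 h at 37 °C, cells were exposed overnight to compound in serum-free medium. MTT (2 mg/mL) for 4 h, formazan dissolved in DMSO, read as OD540 minus OD620. % cytotoxicity versus untreated controls; IC50 taken from dose-response curves. Two independent experiments, 4–8 parallel measurements.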
# [11] = Selectivity index, ratio of IC50 for human HepG2 cells to MIC for Mycobacterium tuberculosis H37Rv ATCC 27294; assay type: functional
# [12] = system: PBMC; experiment: Cytotoxicity against human PBMC measured after overnight incubation by MTT assay; assay type: cell-based
# Procedure, shortened: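 Freshly prepared human PBMC in phenol-red-free RPMI-1640 with 10% FCS, 2 mM L-glutamine and gentamycin, 2.0 × 10⁵ cells per well. After 24 h at 37 °C, overnight compound exposure in serum-free medium. MTT for 4 h, formazan in DMSO, OD540 minus OD620. % cytotoxicity versus controls; IC50 from dose-response curves. Two independent experiments.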
# [13] = Hydrolytic stability of the compound in aqueous buffer assessed as half life at pH 5 after 48 hrs by HPLC analysis; assay type: physicochemical
# Procedure, shortened: (§1)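 Compound added from DMSO stock to 100 mM buffer (phosphate at pH 3 and 7.4, acetate at pH 5), final 3 nmol/mL. Sampled at set times up to 48 h, in triplicate. Parent compound and ciprofloxacin/formylciprofloxacin quantified by isocratic RP-18 HPLC with fluorescence detection (276/442 nm). Half-life given with 95% confidence intervals.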
# [14] = Hydrolytic stability of the compound in aqueous buffer assessed as half life at pH 3 after 48 hrs by HPLC analysis; assay type: physicochemical; procedure, shortened: as §1
# [15] = Hydrolytic stability of the compound in aqueous buffer at pH 7.4 after 48 hrs by HPLC analysis; assay type: physicochemical; settings: pH 7.4, 48 h; procedure, shortened: as §1
# [16] = Metabolic stability in rat plasma assessed as parent compound remaining after 96 hrs by HPLC analysis; assay type: ADME, cell-free; settings: read-out: Stability
# Procedure, shortened: (§2)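 Compound spiked into rat plasma from DMSO stock, final 3 nmol/mL. 100 µL aliquots taken at set times and precipitated with an equal volume of acetonitrile. Gradient RP-18 HPLC (phosphate pH 2.0/acetonitrile) with fluorescence detection. Six runs: three to 48 h and three extended to 96 h. Result expressed as % parent compound remaining.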
# [17] = Metabolic stability in rat plasma assessed as parent compound remaining after 48 hrs by HPLC analysis; assay type: ADME, cell-free; settings: read-out: Stability; procedure, shortened: as §2
# [18] = system: SH-SY5Y; experiment: Cytotoxicity against human SH-SY5Y cells measured after overnight incubation by MTT assay; assay type: cell-based
# Procedure, shortened: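 SH-SY5Y neuroblastoma cells in phenol-red-free DMEM with 10% FCS, 2 mM L-glutamine, gentamycin and 1% NEAA, 7.5 × 10³ per well. After 24 h at 37 °C, overnight compound exposure in serum-free medium. MTT readout (OD540 minus OD620) against untreated controls; IC50 from dose-response curves. Two independent experiments.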
SMILES,MIC [1],MIC [2],MIC [3],MIC [4],MIC [5],MIC [6],MIC [7],MIC [8],MIC [9],pIC50 [10],Selectivity Index [11],pIC50 [12],half-life [13],half-life [14],Stability [15],remaining at 96 h [16],remaining at 48 h [17],pIC50 [18]
O=C(N/N=C/Nc1ccc(C(=O)O)c(O)c1)c1ccc(C(F)(F)F)cc1,62.5 µM,125 µM,32 µM,125 µM,250 µM,62.5 µM,4 µg/mL,62.5 µM,125 µM,–,–,–,–,–,–,–,–,–
O=C(N/N=C/Nc1ccc(C(=O)O)c(O)c1)c1cccc(C(F)(F)F)c1,62.5 µM,125 µM,250 µM,62.5 µM,125 µM,62.5 µM,4 µg/mL,32 µM,500 µM,–,–,–,–,–,–,–,–,–
O=C(N/N=C/Nc1ccc(C(=O)O)c(O)c1)c1ccc(F)cc1,32 µM,62.5 µM,32 µM,32 µM,62.5 µM,32 µM,4 µg/mL,32 µM,125 µM,–,–,–,–,–,–,–,–,–
O=C(N/N=C/Nc1ccc(C(=O)O)c(O)c1)c1cccc(F)c1,32 µM,62.5 µM,32 µM,32 µM,62.5 µM,32 µM,2 µg/mL,32 µM,62.5 µM,3.03,148.25,3.03,–,–,–,–,–,–
O=C(O)c1ccc(N/C=N/NC(=O)c2ccccc2F)cc1O,62.5 µM,32 µM,32 µM,62.5 µM,62.5 µM,32 µM,2 µg/mL,32 µM,62.5 µM,2.92,192.06,2.92,–,–,–,–,–,–
O=C(N/N=C/N1CCN(c2cc3c(cc2F)c(=O)c(C(=O)O)cn3C2CC2)CC1)c1ccc(C(F)(F)F)cc1,1 µM,2 µM,32 µM,2 µM,4 µM,1 µM,1 µg/mL,2 µM,62.5 µM,3.46,189.21,3.46,–,–,–,–,–,–
O=C(N/N=C/N1CCN(c2cc3c(cc2F)c(=O)c(C(=O)O)cn3C2CC2)CC1)c1cccc(C(F)(F)F)c1,1 µM,2 µM,250 µM,2 µM,4 µM,1 µM,2 µg/mL,2 µM,250 µM,< 3.49,87.79,< 3.49,–,–,–,–,–,–
O=C(N/N=C/N1CCN(c2cc3c(cc2F)c(=O)c(C(=O)O)cn3C2CC2)CC1)c1ccc(F)cc1,8 µM,4 µM,62.5 µM,16 µM,8 µM,8 µM,1 µg/mL,4 µM,125 µM,< 2.89,634.29,< 3.12,11.8 h,2.9 h,Stable,82%,87%,–
O=C(N/N=C/N1CCN(c2cc3c(cc2F)c(=O)c(C(=O)O)cn3C2CC2)CC1)c1cccc(F)c1,4 µM,4 µM,125 µM,4 µM,8 µM,4 µM,1 µg/mL,4 µM,250 µM,< 3.09,402.38,< 3.52,–,–,–,–,–,–
CCn1cc(C(=O)O)c(=O)c2cc(F)c(N3CCN(/C=N/NC(=O)c4ccc(C(F)(F)F)cc4)CC3)cc21,4 µM,4 µM,500 µM,8 µM,8 µM,2 µM,5 µg/mL,2 µM,500 µM,< 4.43,3.98,3.58,–,–,–,–,–,3.97
CCn1cc(C(=O)O)c(=O)c2cc(F)c(N3CCN(/C=N/NC(=O)c4ccc(F)cc4)CC3)cc21,62.5 µM,32 µM,125 µM,62.5 µM,62.5 µM,32 µM,–,16 µM,250 µM,< 3.10,–,< 3.48,–,–,–,–,–,–
CCn1cc(C(=O)O)c(=O)c2cc(F)c(N3CCN(/C=N/NC(=O)c4cccc(F)c4)CC3)cc21,16 µM,32 µM,125 µM,32 µM,62.5 µM,16 µM,6 µg/mL,16 µM,250 µM,< 3.41,31.67,< 3.41,–,–,–,–,–,< 3.37
O=C(N/N=C/NC(=O)c1cnccn1)c1ccc(C(F)(F)F)cc1,500 µM,250 µM,> 1000 µM,500 µM,250 µM,250 µM,–,250 µM,> 1000 µM,< 3.20,–,–,–,–,–,–,–,–
O=C(N/N=C/NC(=O)c1cnccn1)c1cccc(F)c1,> 500 µM,250 µM,> 500 µM,> 500 µM,> 500 µM,250 µM,–,250 µM,> 500 µM,< 3.89,–,< 3.52,–,–,–,–,–,–
Nc1ccc(C(=O)O)c(O)c1 [AMINOSALICYLIC ACID],125 µM,1000 µM,32 µM,500 µM,> 1000 µM,32 µM,0.2 µg/mL,125 µM,125 µM,–,–,–,–,–,–,–,–,–
O=C(O)c1cn(C2CC2)c2cc(N3CCNCC3)c(F)cc2c1=O [CIPROFLOXACIN],1 µM,2 µM,62.5 µM,2 µM,2 µM,1 µM,0.5 µg/mL,1 µM,62.5 µM,< 3.30,333.33,< 3.30,–,–,–,–,–,< 3.30
NNC(=O)c1ccncc1 [ISONIAZID],4 µM,> 250 µM,> 250 µM,4 µM,> 250 µM,2 µM,0.01 µg/mL,250 µM,> 250 µM,< 3.00,–,2.33,–,–,–,–,–,–
CCn1cc(C(=O)O)c(=O)c2cc(F)c(N3CCNCC3)cc21 [NORFLOXACIN],8 µM,16 µM,125 µM,8 µM,16 µM,2 µM,5 µg/mL,8 µM,250 µM,< 3.30,31.85,< 3.30,–,–,–,–,–,< 3.30
NC(=O)c1cnccn1 [PYRAZINAMIDE],1000 µM,> 1000 µM,500 µM,1000 µM,> 1000 µM,125 µM,–,500 µM,> 1000 µM,–,–,–,–,–,–,–,–,–
